Like-named read-outs stand apart in the source and are kept apart here.
Legend:
[1] = tested on: gut microbiota (intestinal bacteria incubation system); assay: Metabolism of SNZ by intestinal bacteria in vitro; type: in vitro ADME, Balb/c mice; conditions: SNZ 10 μg/mL; for course of metabolite content in intestinal bacteria incubation: 0-2 h
Outline: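 Contents of male Balb/c intestine were mixed 1:30 (w/v) in anaerobic medium, kept under N2 and pre-incubated 30 min at 37 °C. Test compound was present at a final 10 μg/mL, and inactivated bacteria medium served as negative control. Shaking at 37 °C, 200 rpm was done in two separate runs: 0, 1, 2, 6, 12 and 24 h, then 0, 15, 30, 60, 90 and 120 min. Parent and metabolite contents were followed over time.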

[2] = Pharmacokinetics after oral SNZ in normal Balb/c mice and pseudo-germfree; type: in vivo; conditions: oral SNZ 109.2 mg/kg; for Cmax / half-life / Tmax: Balb/c, mouse, po, 109.2 mg/kg; for Cmax / half-life / Tmax / AUC(0−t) / AUC(0−∞): plasma, mean
[3] = Pharmacokinetics after oral SNZ in tumor mice and PGF tumor mice; type: in vivo, Balb/c mice; conditions: oral SNZ 109.2 mg/kg
[4] = Tissue distribution after oral SNZ in tumor bearing mice; type: in vivo, Balb/c mice; conditions: 20 min after oral SNZ 109.2 mg/kg; for tissues in which the metabolite is distributed: tumor mice
Outline: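 Three tumour-bearing mice per group, conventional or PGF, were fasted overnight and dosed orally at 109.2 mg/kg. After 20 min they were anaesthetised with 20% urethane and PBS-perfused. Organs and tumour were homogenised in 3 volumes of PBS. 100 μL homogenate was mixed with 300 μL methanol containing glipizide (100 ng/mL), vortexed 1 min and centrifuged at 14,000 rpm for 10 min. Supernatant was analysed by HPLC-MS/MS.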

[5] = tested on: carboxylesterase of gut microbiota; type: in vitro ADME, Balb/c mice; conditions: for inhibition rate of tyrosol production: 120 min, SNZ 10 μg/mL, vs control group
Outline: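 Gut bacteria incubations were set up as for the microbial metabolism assay, with test compound at a final 10 μg/mL. The carboxylesterase inhibitor BNPP was added at 1, 5 or 10 mM; cultures without BNPP served as control. Incubation was at 37 °C for 0, 15, 30, 60, 90 and 120 min. Inhibition of tyrosol production at 120 min was expressed relative to control.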

[6] = tumor mice (column head Normal), plasma, mean
[7] = PK parameters in PGF could not be fitted

Row | Structure (SMILES) | course of metabolite content in intestinal bacteria incubation [1] | Cmax ([2]; normal Balb/c mice) [ng/mL] | half-life ([2]; t1/2, normal Balb/c mice) [min] | Tmax ([2]; normal Balb/c mice) [min] | AUC(0−t) ([2]; normal Balb/c mice) [µg/L/min] | AUC(0−∞) ([2]; normal Balb/c mice) [µg/L/min] | AUC(0−t) [3, 6] [µg/L/min] | AUC(0−∞) [3, 6] [µg/L/min] | amount detected in tumor tissue of tumor mice compared with PGF tumor mice [4] | tissues in which the metabolite is distributed [4] | other results
1 | OC[C@H]1O[C@@H](OCCc2ccc(O)cc2)[C@H](O)[C@@H](O)[C@@H]1O [Salidroside, salidroside] | gradually decreased | 257 | 90.8 | 44 | 33814.78 | 36004.16 | 22373.93 | 23773.54 | a large amount | liver, kidney, stomach, small intestine, etc. | highest peak concentration of metabolite in intestinal bacteria incubation ([1]; peak at 15 min): 3.29 µg/mL; Cmax ([2]; PGF mice): 82.7 ng/mL; half-life ([2]; t1/2, PGF mice): 14.2 min; Tmax ([2]; PGF mice): 16 min; AUC(0−t) ([2]; PGF mice): 3079.01 µg/L/min; AUC(0−∞) ([2]; PGF mice): 3205.99 µg/L/min; Cmax ([3]; Balb/c, mouse, plasma, po, 109.2 mg/kg, cmax, PGF tumor mice, mean): 75 ng/mL; half-life ([3]; Balb/c, mouse, plasma, po, 109.2 mg/kg, t1/2, PGF tumor mice, mean): 20.4 min; Tmax ([3]; Balb/c, mouse, plasma, po, 109.2 mg/kg, tmax, PGF tumor mice, mean): 18 min; AUC(0−t) ([3]; PGF tumor mice, plasma, mean): 2207.64 µg/L/min; AUC(0−∞) ([3]; PGF tumor mice, plasma, mean): 2452.12 µg/L/min
2 | OCCc1ccc(O)cc1 [Tyrosol, tyrosol] | increased gradually with incubation time | 126 | 110 | 36 | 13158.45 | 13944.89 | 8918.61 | 9833.89 | a large amount | liver, kidney, stomach, small intestine, heart, spleen, lung, colon, and other organs and tissues | plasma concentration in PGF mice compared with normal group [2, 7]: lower than that in the normal group; plasma exposure in tumor mice compared with PGF tumor mice [3, 7]: significantly higher
3 | O=[N+]([O-])c1ccc(OP(=O)(O)Oc2ccc([N+](=O)[O-])cc2)cc1 [BNPP, bis-p-nitrophenyl phosphate] |  |  |  |  |  |  |  |  |  |  | effect on metabolic rate of SNZ by gut microbiota ([5]; BNPP 0, 1, 5 and 10 mM): inhibited in a dose-dependent manner; inhibition rate of tyrosol production ([5]; BNPP 1 mM): 81.5%; inhibition rate of tyrosol production ([5]; BNPP 5 mM): 93.1%; inhibition rate of tyrosol production ([5]; BNPP 10 mM): 100.0%; prolongation of SNZ metabolism compared with control group ([5]; BNPP 10 mM, within 120 min): approximately 60 min
